This is an account of results in ChEMBL document CHEMBL4513216, “Probing the Open Global Health Chemical Diversity Library for Multistage-Active Starting Points for Next-Generation Antimalarials” (ACS Infect Dis, 2020).

The series in a line: Toxicity liver stage against HepG2, at 10uM. It is filed as cell-based. Set-up: test concentration 10 uM, cell line HepG2-A16-CD81EGFP. The note with it: human, HepG2-A16-CD81EGFP cells; read-out: INHIBITION
A digest of the protocol:
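Uninfected HepG2-A16-CD81EGFP cells, 3 × 10^3 per well, 1536-well, plated on prespotted compound at 10 μM final, parasite-free screening media added to match infected plates; puromycin 10 μM positive, DMSO 0.5% negative; run in parallel with 48 h PbLuc assay at 37 °C, 5% CO2; viability by CellTiter-Glo luminescence, normalized to controls.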
`Cc1nc(-c2ccc(S(=O)(=O)N3CCC=C(F)C3)cc2)co1`: the cytotoxicity at 10 µM stood at 13.4%.
Then `CCNC(=O)NC[C@H]1COCc2nc3cc(OC)ccc3n21`, with -2.3%; and `Cc1ccc(CN(C(=O)C(C)S(C)(=O)=O)C2CC2)cc1C` (stereo unspecified), with 3.28%.
Then `Cc1oc(-c2ccsc2)nc1CC(=O)NCCCS(C)(=O)=O`, with -11.2%; and `O=c1n(CC2COCCO2)nc(CC2CCNCC2)n1-c1ccccc1` (stereo unspecified), with -3.41%.
The value for `CCS(=O)(=O)c1ccccc1N1CCC(N)CC1` was 3.03%; that for `CNC(=O)CN1CCOCC2(C1)CN(C(=O)CC(C)C)CCO2` (stereo unspecified) was 3.94%.
On to `COCCCNC(=O)C1CN(C(=O)c2cnccn2)C1`, for which the cytotoxicity at 10 µM stood at 0.722%.
With `Cc1cnn(CC2CCCN2Cc2cc(=O)n3ccccc3n2)c1` (stereo unspecified), the cytotoxicity at 10 µM was -1.61%.
As for `Cc1nc(C2CCCNC2)nc2c1CCCN2Cc1ccccn1` (stereo unspecified), the cytotoxicity at 10 µM was -2.76%.
Then `COc1c(CNC2CCCOc3ccc(F)cc32)c(C(C)C)nn1C` (stereo unspecified), with -5.83%; and `NC(=O)NC(=O)CN1CCN(c2nccs2)CC1`, with -17.9%.
As for `Cc1cc(C)nc(N2CCCC(c3cccc(-n4ccnc4)n3)C2)n1` (stereo unspecified), the cytotoxicity at 10 µM was -0.252%.
Regarding `Cn1cc(CN2CCC(F)(F)C3(CCN(c4cccc(F)c4)C3)C2)cn1` (stereo unspecified), the cytotoxicity at 10 µM is 45.9%.
The value for `Cn1cnc2c1CCN(Cc1ccc(C(=O)N3CCCC3)cc1)C2` was -8.62%; that for `Cc1nc(C2CCCN(C(=O)c3sc(C)nc3C)C2)no1` (stereo unspecified) was -1.96%.
Then `CC(C)OCc1nn(C)c2c1CN(Cc1cccs1)CC2`, with -99.5%; and `CC(C)NC(=O)c1nnn(-c2cccc(C(F)(F)F)c2)c1N`, with -11.5%; and `Cc1occc(=O)c1OCC(=O)N1CCN(c2ccccc2)CC1`, with -2.88%.
For the compound `CC1(C)CCN(Cc2ccccc2-c2nc(C(C)(C)C)cc(=O)[nH]2)C1`, the cytotoxicity at 10 µM is -39.9%.
Then `Cc1nccn1C1CCCN(C(=O)c2ccc3c(c2)OCCCO3)C1` (stereo unspecified), with -12.9%.
The value for `CN(C)c1cc2c(nn1)CCN(C(=O)C1Cc3ccccc3O1)C2` (stereo unspecified) was -18.5%.
For the compound `CCn1cncc1CNC(=O)c1ccc(C2CCCN2C(=O)COC)s1` (stereo unspecified), the cytotoxicity at 10 µM came to 6.48%.
The value for `CC(=O)Nc1nc(C(=O)NCCOc2ccccc2F)cs1` was -6.19%.
The value for `CCOCc1cncc2c1CCN(S(=O)(=O)c1ccccc1)C2` was 14.6%.
Take `O=C(O)C1(O)CCN(c2ccc3cccc(Cl)c3n2)CC1`: the cytotoxicity at 10 µM turned out to be 4.57%.
Then `CCc1ncc(C(=O)N(C)Cc2cc(-c3ccncc3)no2)cn1`, with -13.2%; and `O=C1CCC2(CCN(Cc3cc(F)cc(F)c3)CC2)CN1CCO`, with -11.6%; and `Cc1nn(C)c2cnn(Cc3ccc(C(=O)NCC4CC4)o3)c12`, with 6.06%.
Then `CC(O)c1cn(Cc2ccc(Cl)cc2Cl)nn1` (stereo unspecified), with 15.5%.
The value for `COc1ccc(C(=O)N2CCCC2c2noc(C(C)C)n2)nn1` (stereo unspecified) was -4.01%; that for `Cc1cnn(CC2CCCN2C(=O)CCc2ccco2)c1` (stereo unspecified) was -4.7%.
For `O=C(COc1cccnc1)NCc1nncn1C1CCCCC1`, the cytotoxicity at 10 µM came out at 3.46%.
Take `Cc1ccc(CNC2(Cc3cc(-c4ccc(F)cc4)on3)COC2)o1`: the cytotoxicity at 10 µM amounted to 8.13%.
Then `O=C1[C@@H]2CN(C3CCOCC3)C[C@H]2CCN1CC1CC1`, with 4.17%; and `CS(=O)(=O)NCC1Cc2ccccc2O1` (stereo unspecified), with 2.01%.
Then `CN(Cc1cncs1)C1CCN(C(=O)OC(C)(C)C)CC1`, with 5.94%; and `CC(=O)N1CCN(C(=O)CNc2cccc(OC(F)F)c2C)CC1`, with -11.4%; and `CC(Cn1cccn1)NCc1nc(-c2ccc3c(c2)OCO3)no1` (stereo unspecified), with -12.4%.
Then `Cc1cc(CN2CC[C@H]3C(=O)N(c4ccsc4)CCO[C@H]3C2)no1`, with -69.2%; and `Cc1occc1C(=O)N1C[C@@H]2OCCN(CCN3CCCC3)[C@@H]2C1`, with -76.1%.
In the case of `Cn1cc(C2CN(C(=O)Cc3coc(-c4ccccc4)n3)CCO2)cn1` (stereo unspecified), the cytotoxicity at 10 µM was -12.4%.
On to `Cc1cc(C)c(CNC(=O)N2CCC(N3CCCCC3)CC2)c(=O)[nH]1`, for which the cytotoxicity at 10 µM was found to be 7.53%.
Take `O=C(c1scc2c1OCCO2)N1CCC(Cc2cccc(CO)c2)C1` (stereo unspecified): the cytotoxicity at 10 µM worked out at 6.01%.
Then `CC[C@@H](C)[C@H](NC(=O)Cn1ccc2c(Cl)cccc21)C(=O)O`, with 2.88%.
`CC(NC(=O)Cn1cccnc1=O)c1ccc(C(F)(F)F)cc1` (stereo unspecified): the cytotoxicity at 10 µM is 8.2%.
Then `COc1ccc(CN2CCOC[C@H](OCc3ccccc3)C2)cc1`, with 2.79%; and `Cc1cnn(C2CCCN(C(=O)Cc3cn4ccsc4n3)C2)c1` (stereo unspecified), with -4.89%; and `CCN(C(=O)CNC1CCc2ncnn2C1)C1=CCCCC1` (stereo unspecified), with 0.701%.
For the compound `Cc1nc(C2(NCC(=O)NC(=O)NCC(F)(F)F)CCCCC2)no1`, the cytotoxicity at 10 µM amounted to 18.4%.
Consider `COC[C@H]1CC[C@@H]2[C@@H](CCN2Cc2ccco2)O1`, for which the cytotoxicity at 10 µM was -137%.
Then `COCc1ncn2c1CN(S(=O)(=O)Cc1ccc(C)cc1)CC2`, with 0.854%; and `Cc1ccccc1CNC(=O)C1CCN(Cc2nccn2C)CC1`, with -17.9%; and `CS(=O)(=O)CC(=O)N1C[C@@H]2COC[C@]2(c2nnc(C3CC3)o2)C1`, with -13.1%.
Consider `Cc1ccc([C@@H]2CN(C(=O)CCc3cc(Cl)no3)C[C@H]2N(C)C)cc1`, for which the cytotoxicity at 10 µM was determined as 6.74%.
The value for `COc1cc(CN(C)C(=O)NCc2nccs2)ccc1SC` was -7.66%; that for `C[C@@H]1CN(CCC(=O)N(C)Cc2ccccc2)CC[C@@]1(O)C1CCC1` was 2.89%; that for `CC(C)OCCC(=O)NCCc1csc(N2CCCC2)n1` was -12.9%.
The value for `CCOc1cccc2c1OCC(C(=O)NS(=O)(=O)c1cncc(Br)c1)=C2` was -0.713%; that for `OC1(CNC2CCN(Cc3ccncc3)CC2)CCc2ccccc21` (stereo unspecified) was -1.41%; that for `CCCS(=O)(=O)N1CCc2onc(CNc3ncccn3)c2C1` was -2.25%.
Then `CO[C@@H]1CCN(Cc2ccoc2)C[C@@H]1Cc1ccccc1`, with 16.5%; and `Cc1ccc(CN2Cc3nccn3CC(Cn3cncn3)C2)s1` (stereo unspecified), with -141%.
Take `CN(c1cccnc1N1CCCC1)S(=O)(=O)c1cccnc1`: the cytotoxicity at 10 µM stood at 0.981%.
The value for `CCn1ccnc1CNCC1CCN(CC(O)c2ccccc2)CC1` (stereo unspecified) was -12.8%; that for `N#Cc1ccnc(N2CCN(CC(O)c3ccccc3)CC2)c1` (stereo unspecified) was 0.587%.
In the case of `COCCN(C)C(=O)Nc1cc2c(cc1SC)OCCO2`, the cytotoxicity at 10 µM stood at 4.69%.
The value for `CCC1=N[C@@]2(CC[C@@H]3CN(C(=O)NCc4ccccc4C)C[C@@H]32)C(=O)N1` was -71.1%.
Then `c1cc(-c2cnccn2)cc(-c2ccn(CCCN3CCCCC3)n2)c1`, with -2.15%; and `Cc1cccc(Cc2nc3c([nH]2)CCCNC3=O)c1`, with -12.9%; and `CC1CN(S(=O)(=O)c2ccc(C(=O)NCC(F)F)cc2)CCCO1` (stereo unspecified), with 4.05%.
Then `CC(Cn1cccn1)NC(=O)N(C)Cc1ccsc1` (stereo unspecified), with -3.81%; and `Cc1nccn1-c1nccnc1C1CCCN(C)C1` (stereo unspecified), with 2.2%; and `O=C(Cn1cc(I)cn1)NCC1CCC1`, with 14.5%.
`O=C1CC(N(C(=O)CCc2c[nH]c3ccccc23)C2CC2)C(=O)N1` (stereo unspecified): the cytotoxicity at 10 µM was 0.247%.
Then `CC(C)[C@H]1CN(CCS(C)(=O)=O)C[C@@H]1NC(=O)c1ccc(=O)[nH]c1`, with 3.06%; and `Cc1ccc(N2CC[C@H](O)[C@@H]2Cc2cnn(C)c2)nn1`, with 0.434%.
Consider `CNc1nc(CNC(=O)Nc2ccc(SC)c(F)c2)cs1`, for which the cytotoxicity at 10 µM was -5.75%.
Consider `CC(C)c1sc(Br)nc1C(=O)NCc1cccnc1`, for which the cytotoxicity at 10 µM worked out at 3.06%.
Then `O=C1CCC2(CCN(S(=O)(=O)c3ccccc3)CC2)N1CC1CC1`, with 3.41%; and `N#Cc1cccc(OC23CCCN(CC2)C3)c1` (stereo unspecified), with 1.73%; and `CCc1nc(CN(C)C2CCN(Cc3cnc(C)cn3)C2)no1` (stereo unspecified), with 4.23%.
Then `CCc1ncc2c(n1)CN(CC(=O)Nc1nnc(C)s1)CC2`, with 2.94%; and `CN(C)C(=O)C1CN(Cc2ccccc2)CCN(S(C)(=O)=O)C1` (stereo unspecified), with -5.43%.
Then `O=C(NCc1ccoc1)Nc1ccc(CN2CCOC2=O)cc1`, with 14.1%; and `Cc1cc(C)c2nc(CN3CCOC(CCO)C3)cc(O)c2c1` (stereo unspecified), with -9.26%; and `CC(C)CNC[C@H]1O[C@H](Cc2cc(-c3ccccn3)on2)CC[C@@H]1O`, with -0.238%.
Regarding `CCCN(CC1COc2ccccc2O1)C(=O)CCN1C(=O)CCC1=O` (stereo unspecified), the cytotoxicity at 10 µM was -37%.
The value for `CC1(NC(=O)Cc2csc(NC(=O)c3ccccc3)n2)CCS(=O)(=O)C1` (stereo unspecified) was 0.271%.
Take `Cc1noc(C)c1C(=O)NCc1ccc(N2CCOCC2)nc1`: the cytotoxicity at 10 µM was -7.91%.
Then `Cc1nccc([C@H]2C[C@@H]3CCN(S(=O)(=O)N(C)C)C[C@H]3O2)n1`, with -10.8%.
On to `Cn1cnc(S(=O)(=O)N2CCCC2)c1Cl`, for which the cytotoxicity at 10 µM was determined as 15.1%.
Then `CCn1c(SCC(N)=O)nnc1C(C)NC(=O)c1ccc(Cl)cc1` (stereo unspecified), with -36.4%; and `Cc1nc(C)n(CC2CCCN2CCOc2ccc(C#N)cc2)n1` (stereo unspecified), with -10.1%.
Then `O=C(C1CCCCC1)N1CCC2(CC1)CNCc1ccccc12`, with -6.13%; and `O=C(c1nc(Cc2c[nH]c3ccccc23)no1)N1CCCC1`, with 7.76%.
